{"source": "ChEMBL document CHEMBL1777741", "about": "“Design of a potent, soluble glucokinase activator with increased pharmacokinetic half-life” (Bioorg Med Chem Lett, 2011)", "key": {"[1]": {"assay": "Percentage unbound in dog plasma", "type": "ADME, cell-free, Canis lupus familiaris", "summary_of_the_method": "(§1)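 Unbound fraction in plasma was measured by equilibrium dialysis and reported as percentage free.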"}, "[2]": {"assay": "Half life in rat", "type": "ADME, organism-based", "conditions": "in vivo"}, "in vitro": {"assay": "in vitro", "conditions": "rat, plasma"}, "in vivo": {"assay": "in vivo", "conditions": "CR-Han Wistar, rat, iv, 1 mg/kg"}, "[3]": {"assay": "Intrinsic clearance in human hepatocytes measured per 10^6 cells", "type": "ADME, cell-based, Liver, Hepatocyte"}, "[4]": {"assay": "Half life in dog", "type": "ADME, organism-based, Canis lupus familiaris", "conditions": "in vivo"}, "[5]": {"assay": "Intrinsic clearance in rat hepatocytes measured per 10^6 cells", "type": "ADME, cell-based, Liver, Hepatocyte"}, "[6]": {"assay": "Intrinsic clearance in dog hepatocytes measured per 10^6 cells", "type": "ADME, cell-based, Canis lupus familiaris, Liver, Hepatocyte"}, "[7]": {"assay": "Percentage unbound in human plasma", "type": "ADME, cell-free", "summary_of_the_method": "as §1"}, "Hexokinase-4": {"molecular_target": "T1, Hexokinase-4 (Homo sapiens, UniProt P35557)", "T1 sequence (P35557 whole entry)": "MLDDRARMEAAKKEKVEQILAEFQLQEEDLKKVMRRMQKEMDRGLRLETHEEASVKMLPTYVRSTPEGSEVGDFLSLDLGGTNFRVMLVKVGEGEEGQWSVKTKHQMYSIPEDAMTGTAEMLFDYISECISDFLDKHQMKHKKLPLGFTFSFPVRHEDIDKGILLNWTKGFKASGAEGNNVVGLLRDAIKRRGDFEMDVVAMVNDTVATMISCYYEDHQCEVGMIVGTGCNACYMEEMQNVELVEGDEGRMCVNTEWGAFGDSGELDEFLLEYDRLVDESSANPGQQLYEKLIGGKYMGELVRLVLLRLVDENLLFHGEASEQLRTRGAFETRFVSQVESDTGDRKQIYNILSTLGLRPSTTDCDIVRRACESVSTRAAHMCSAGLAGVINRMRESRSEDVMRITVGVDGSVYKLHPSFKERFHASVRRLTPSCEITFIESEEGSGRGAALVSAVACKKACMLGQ", "assay": "Activation of His-tagged recombinant glucokinase expressed in Escherichia coli using [14C]-glucose substrate by […]"}, "[8]": {"assay": "Bioavailability in rat", "type": "ADME, organism-based", "conditions": "in vivo"}, "[9]": {"assay": "Solubility of the compound", "type": "physicochemical"}, "[10]": {"assay": "Bioavailability in dog", "type": "ADME, organism-based, Canis lupus familiaris", "conditions": "in vivo"}, "[11]": {"assay": "Clearance in dog", "type": "ADME, organism-based, Canis lupus familiaris", "conditions": "in vivo"}}}
{"compound": "COC[C@H](C)Oc1cc(O[C@@H](C)Cc2ccccc2)cc(C(=O)Nc2ccc(C(=O)O)cn2)c1", "values": [{"measurement": "fraction unbound", "setting": "[1]", "result": 0.0146}, {"measurement": "half-life", "setting": "[2]", "result": 270, "unit": "min"}, {"measurement": "fraction unbound", "setting": "in vitro", "result": 0.004}, {"measurement": "clearance", "setting": "in vivo", "result": 1.9, "unit": "mL/min/kg"}, {"measurement": "hepatocyte CLint", "setting": "[3]", "result": "< 1", "unit": "µL/min/1e6 cells"}, {"measurement": "half-life", "setting": "[4]", "result": 84, "unit": "min"}, {"measurement": "hepatocyte CLint", "setting": "[5]", "result": "< 1", "unit": "µL/min/1e6 cells"}, {"measurement": "hepatocyte CLint", "setting": "[6]", "result": "< 1", "unit": "µL/min/1e6 cells"}, {"measurement": "fraction unbound", "setting": "[7]", "result": 0.0044}]}
{"compound": "COC[C@H](C)Oc1cc(O[C@@H](C)Cc2ccc(Cl)o2)cc(C(=O)Nc2ccc(C(=O)O)cn2)c1", "values": [{"measurement": "fraction unbound", "setting": "in vitro", "result": 0.0025}, {"measurement": "clearance", "setting": "in vivo", "result": 1.6, "unit": "mL/min/kg"}, {"measurement": "EC50", "setting": "Hexokinase-4", "result": 30, "unit": "nM"}]}
{"compound": "COC[C@H](C)Oc1cc(O[C@@H](C)Cc2cc(F)cc(F)c2)cc(C(=O)Nc2ccc(C(=O)O)cn2)c1", "values": [{"measurement": "fraction unbound", "setting": "in vitro", "result": 0.001}, {"measurement": "clearance", "setting": "in vivo", "result": 1.1, "unit": "mL/min/kg"}]}
{"compound": "CC(C)Oc1cc(Oc2ccccc2)cc(C(=O)Nc2ccc(C(=O)O)cn2)c1", "values": [{"measurement": "fraction unbound", "setting": "in vitro", "result": 0.0021}, {"measurement": "clearance", "setting": "in vivo", "result": 0.2, "unit": "mL/min/kg"}]}
{"compound": "COCC(C)(C)Oc1cc(O[C@@H](C)Cc2ccccc2)cc(C(=O)Nc2ccc(C(=O)O)cn2)c1", "values": [{"measurement": "fraction unbound", "setting": "in vitro", "result": 0.0042}, {"measurement": "EC50", "setting": "Hexokinase-4", "result": "> 10000", "unit": "nM"}]}
{"compound": "CC(C)Oc1cc(OC2Cc3ccccc3C2)cc(C(=O)Nc2ccc(C(=O)O)cn2)c1", "values": [{"measurement": "fraction unbound", "setting": "in vitro", "result": 0.001}, {"measurement": "clearance", "setting": "in vivo", "result": 1.6, "unit": "mL/min/kg"}, {"measurement": "EC50", "setting": "Hexokinase-4", "result": 100, "unit": "nM"}]}
{"compound": "COC[C@H](C)Oc1cc(Oc2ccc(S(C)(=O)=O)cc2)cc(C(=O)Nc2ccc(C(=O)O)cn2)c1", "values": [{"measurement": "fraction unbound", "setting": "in vitro", "result": 0.0738}, {"measurement": "clearance", "setting": "in vivo", "result": 8.2, "unit": "mL/min/kg"}, {"measurement": "EC50", "setting": "Hexokinase-4", "result": 60, "unit": "nM"}]}
{"compound": "COC[C@H](C)Oc1cc(OC[C@H](C)c2ccccc2)cc(C(=O)Nc2ccc(C(=O)O)cn2)c1", "values": [{"measurement": "fraction unbound", "setting": "in vitro", "result": 0.0033}, {"measurement": "clearance", "setting": "in vivo", "result": 2.9, "unit": "mL/min/kg"}, {"measurement": "EC50", "setting": "Hexokinase-4", "result": 70, "unit": "nM"}]}
{"compound": "COC[C@H](C)Oc1cc(Oc2cccc(F)c2)cc(C(=O)Nc2ccc(C(=O)O)cn2)c1", "values": [{"measurement": "fraction unbound", "setting": "in vitro", "result": 0.0021}, {"measurement": "clearance", "setting": "in vivo", "result": 0.2, "unit": "mL/min/kg"}, {"measurement": "EC50", "setting": "Hexokinase-4", "result": 180, "unit": "nM"}]}
{"compound": "COC[C@H](C)Oc1cc(O[C@@H](C)Cc2ccc(F)cc2)cc(C(=O)Nc2ccc(C(=O)O)cn2)c1", "values": [{"measurement": "fraction unbound", "setting": "in vitro", "result": 0.0025}, {"measurement": "clearance", "setting": "in vivo", "result": 1, "unit": "mL/min/kg"}, {"measurement": "EC50", "setting": "Hexokinase-4", "result": 40, "unit": "nM"}]}
{"compound": "COC[C@H](C)Oc1cc(Oc2cccc(Cl)c2)cc(C(=O)Nc2ccc(C(=O)O)cn2)c1", "values": [{"measurement": "fraction unbound", "setting": "in vitro", "result": 0.0016}, {"measurement": "clearance", "setting": "in vivo", "result": 0.8, "unit": "mL/min/kg"}, {"measurement": "EC50", "setting": "Hexokinase-4", "result": 110, "unit": "nM"}]}
{"compound": "COC[C@H](C)Oc1cc(O[C@@H](C)Cc2ccccc2OC)cc(C(=O)Nc2ccc(C(=O)O)cn2)c1", "values": [{"measurement": "fraction unbound", "setting": "in vitro", "result": 0.0042}, {"measurement": "clearance", "setting": "in vivo", "result": 6.1, "unit": "mL/min/kg"}]}
{"compound": "C[C@@H](Cc1ccccc1)Oc1cc(OC2CCOCC2)cc(C(=O)Nc2ccc(C(=O)O)cn2)c1", "values": [{"measurement": "fraction unbound", "setting": "in vitro", "result": 0.0109}, {"measurement": "EC50", "setting": "Hexokinase-4", "result": "> 10000", "unit": "nM"}]}
{"compound": "COC[C@H](C)Oc1cc(Oc2ccccc2)cc(C(=O)Nc2ccc(C(=O)O)cn2)c1", "values": [{"measurement": "fraction unbound", "setting": "in vitro", "result": 0.0055}, {"measurement": "clearance", "setting": "in vivo", "result": 0.4, "unit": "mL/min/kg"}, {"measurement": "EC50", "setting": "Hexokinase-4", "result": 160, "unit": "nM"}]}
{"compound": "COC[C@H](C)Oc1cc(Oc2ccc(Cl)cc2)cc(C(=O)Nc2ccc(C(=O)O)cn2)c1", "values": [{"measurement": "fraction unbound", "setting": "in vitro", "result": 0.0012}, {"measurement": "clearance", "setting": "in vivo", "result": 0.9, "unit": "mL/min/kg"}]}
{"compound": "COC[C@H](C)Oc1cc(Oc2cc(F)cc(F)c2)cc(C(=O)Nc2ccc(C(=O)O)cn2)c1", "values": [{"measurement": "bioavailability", "setting": "[8]", "result": 97, "unit": "%"}, {"measurement": "fraction unbound", "setting": "[1]", "result": 0.0159}, {"measurement": "half-life", "setting": "[2]", "result": 948, "unit": "min"}, {"measurement": "fraction unbound", "setting": "in vitro", "result": 0.0023}, {"measurement": "clearance", "setting": "in vivo", "result": 0.1, "unit": "mL/min/kg"}, {"measurement": "hepatocyte CLint", "setting": "[3]", "result": "< 1", "unit": "µL/min/1e6 cells"}, {"measurement": "half-life", "setting": "[4]", "result": 294, "unit": "min"}, {"measurement": "solubility", "setting": "[9]", "result": 841, "unit": "µM"}, {"measurement": "hepatocyte CLint", "setting": "[5]", "result": "< 1", "unit": "µL/min/1e6 cells"}, {"measurement": "EC50", "setting": "Hexokinase-4", "result": 90, "unit": "nM"}, {"measurement": "hepatocyte CLint", "setting": "[6]", "result": "< 1", "unit": "µL/min/1e6 cells"}, {"measurement": "bioavailability", "setting": "[10]", "result": "> 100", "unit": "%"}, {"measurement": "clearance", "setting": "[11]", "result": 5.2, "unit": "mL/min/kg"}, {"measurement": "fraction unbound", "setting": "[7]", "result": 0.0055}]}
{"compound": "COC[C@H](C)Oc1cc(Oc2cccc(N(C)C)c2)cc(C(=O)Nc2ccc(C(=O)O)cn2)c1", "values": [{"measurement": "fraction unbound", "setting": "in vitro", "result": 0.0122}, {"measurement": "EC50", "setting": "Hexokinase-4", "result": 400, "unit": "nM"}]}
{"compound": "CC(C)Oc1cc(O[C@@H](C)Cc2ccccc2)cc(C(=O)Nc2ccc(C(=O)O)cn2)c1", "values": [{"measurement": "fraction unbound", "setting": "in vitro", "result": 0.0023}, {"measurement": "clearance", "setting": "in vivo", "result": 3.3, "unit": "mL/min/kg"}]}
{"compound": "COC[C@H](C)Oc1cc(Oc2ccc(OC)cc2)cc(C(=O)Nc2ccc(C(=O)O)cn2)c1", "values": [{"measurement": "fraction unbound", "setting": "in vitro", "result": 0.0069}, {"measurement": "clearance", "setting": "in vivo", "result": 3.2, "unit": "mL/min/kg"}, {"measurement": "EC50", "setting": "Hexokinase-4", "result": 60, "unit": "nM"}]}
{"compound": "CC(C)Oc1cc(O[C@@H](C)c2ccccc2)cc(C(=O)Nc2ccc(C(=O)O)cn2)c1", "values": [{"measurement": "fraction unbound", "setting": "in vitro", "result": 0.0035}, {"measurement": "clearance", "setting": "in vivo", "result": 0.6, "unit": "mL/min/kg"}, {"measurement": "EC50", "setting": "Hexokinase-4", "result": 150, "unit": "nM"}]}
